From article PMC2217059 (The Journal of General Physiology, 1997)
Where “and” joins values, the source holds several entries; their conditions need not be identical. Equal entries are not always repeated. Where two headings read alike, the source gives them in different places.

Assays:
[1] = target: T1, Na,K-ATPase (Sus scrofa, UniProt P05024); experiment: Na,K-ATPase activity; type: biochemical, pig
[2] = test system: Na,K-ATPase mutant Lys480Glu; conditions: ref Wang and Farley, 1992; cited from earlier work
[3] = test system: Na,K-ATPase Asp369 substituted with Asn or Ala; conditions: Asp369 substituted with uncharged Asn or Ala; ref Pedersen et al., 1996; cited from earlier work
[4] = target: T1, Na,K-ATPase; experiment: K+-dependent p-nitrophenylphosphatase; type: biochemical, pig
Procedure, shortened: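 K+-pNPPase was assayed at 37°C, pH 7.4, in 30 mM histidine/HCl with 10 pmol enzyme·ml−1, 20 mM MgCl2, K+ salts and 10 mM Na2pNPP (basal I ~90 mM). Substrate-dependence runs varied Na2pNPP at 0.05–0.4 M KCl. After 3 min, reactions were stopped with ice-cold TCA (final 5%) and p-nitrophenol was measured. Blanks were reagent blanks without enzyme. Results are the mean of two to four experiments.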

[5] = target: T1, Na,K-ATPase; conditions: cited from earlier work
[6] = I around 0.1 M, cited from earlier work
[7] = target: T1, Na,K-ATPase; experiment: Effect of NO3− on ADP-binding, competitive model of Fig. 4; design: species or system pig; conditions: line through (0,1); I 78–228 mM and constant I 178 mM
Procedure, shortened: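 ADP-binding affinities for pig kidney membrane Na,K-ATPase were determined by centrifugation binding at 0–2°C. Kdiss/KA was plotted against [NO3−] for the NaNO3 series (I 78–228 mM). […] A line through (0,1) was fitted, and KN for ENO3 was taken as the reciprocal slope.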

[8] = test system: H+-translocating Mg-ATPases from tissues of higher plants; conditions: ref Sze, 1985, Jacoby, 1987, Blumwald et al.; cited from earlier work
[9] = target: T1, Na,K-ATPase; experiment: Equilibrium binding of 14C-ADP to membrane-bound Na,K-ATPase; design: species or system pig; conditions: for Kd: read-out: K diss for ADP-binding
Procedure, shortened: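 The enzyme was membrane-bound Na,K-ATPase from pig kidney outer medulla, SDS-extracted. It was mixed on ice with water or Na+ salt in imidazole/sucrose/EDTA (pH 7.4), then with 14C-ADP (stock 40 μM) in Tris buffer (pH 6.3). NO3− and SO4 2− series used enzyme washed into buffer titrated with HNO3 or H2SO4. Final pH was 7.65–7.82 and basal I 78 mM. Samples were centrifuged at 100,000 g for 60 min at 0–2°C; bound ADP was total minus supernatant. Kdiss came from nonlinear regression with a common Bmax per series.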

[10] = target: Na,K-ATPase; conditions: read-out: K diss, Na+-form (E1-form), I < 0.1 M, ref Nørby and Jensen, 1971, Hegyvary and Post, Jørgensen, 1975, Skou and Esmann, 1981; cited from earlier work

## Nc1ncnc2c1ncn2[C@@H]1O[C@H](COP(=O)(O)OP(=O)(O)OP(=O)(O)O)[C@@H](O)[C@H]1O [ATP]
[1]; 20 mM KCl, [Mgtot] = [ATP] + 1 mM, 0.16–0.75 M NaCl, 37°C, pH 7.4
  change of K m for ATP with increasing I: slight decrease
[2]
  reduction of affinity for ATP: ~10 fold
[3]
  increase in affinity for ATP at the high-affinity site: 20–30 fold

## O=[N+]([O-])c1ccc(OP(=O)(O)O)cc1 [pNPP, p-nitrophenylphosphate]
[4]; 0.125 M ClO4−
  K 0.5 for pNPP: ~5.5 mM
[4]; 0.125 M Cl−
  K 0.5 for pNPP: about 4.5 mM
[4]; highest values reached with increasing [KCl] (0.05–0.6 M KCl), 37°C, pH 7.4
  K m for pNPP: 10–12 mM
[5]; low ionic strength, ref Skou, 1974, Campos et al., 1988, Fig. 9 in this paper
  K m for pNPP: 2–3 mM

## CC(=O)[O-].[Na+] [Na-acetate]
[1]; up to 800 mM, not shown
  effect on Na,K-ATPase activity compared with NaCl: the same results as with NaCl

## c1c[nH]cn1 [imidazoleH^+]
[6]; ref Perrin, 1965
  pKa: 7.5

## O=C(O)CN(CCN(CC(=O)O)CC(=O)O)CC(=O)O [H2EDTA^2−]
[6]; ref Kortüm et al., 1961
  pKa: 6.5

## NC(CO)(CO)CO [TrisH^+]
[6]; ref Perrin, 1965
  pKa: 8.8

## O=S(=O)([O-])[O-].[Na+].[Na+] [Na2SO4]
[1]; activity plotted versus I, 20 mM KCl, 3 mM ATP, 4 mM MgCl2
  inhibitory effect on Na,K-ATPase activity, less than that of NaCl: 10–30%

## O=[N+]([O-])O [NO3 ^−]
[7]
  slope of K diss/K A versus [NO3−]: 0.0309 ± 0.0006 mM⁻¹ and 0.031 mM⁻¹
[4]; KNO3 compared with KCl, 10 mM Na2pNPP, also 25 mM pNPP
  specific anion effect on K+-pNPPase activity: does not have any special effect
[8]
  K 0.5 of inhibition: 10 to 50 mM

## Nc1ncnc2c1ncn2[C@@H]1O[C@H](COP(=O)(O)OP(=O)(O)O)[C@@H](O)[C@H]1O [ADP]
[9]; 0–0.5 M NaCl, Na2SO4, NaNO3, 0.1 M Na-acetate, NaSCN, NaClO4
  decrease of apparent affinity for ADP with salt: up to 30 times
[9]; Exp. A2, NaCl series, [Cl−] 119 mM, I 178 mM
  Bmax of ADP-binding: 1.20 ± 0.01 µM
[9]; Exp. A3, NaCl series, [Cl−] 219 mM, I 278 mM
  Bmax of ADP-binding: 1.20 ± 0.02 µM
[9]; Exp. A4, NaCl series, [Cl−] 319 mM, I 378 mM
  Bmax of ADP-binding: 1.13 ± 0.11 µM
[9]; Exp. A5, NaCl series, [Cl−] 394 mM, I 453 mM
  Bmax of ADP-binding: 1.29 ± 0.09 µM
[9]; Exp. A6, NaCl series, [Cl−] 469 mM, I 528 mM
  Bmax of ADP-binding: 1.20 ± 0.11 µM
[9]; Exp. A7, NaCl series, [Cl−] 519 mM, I 578 mM
  Bmax of ADP-binding: 0.98 ± 0.09 µM
[9]; Exp. B1, Na2SO4 series, [SO4 2−] 6 mM, I 78 mM
  Bmax of ADP-binding: 1.70 ± 0.04 µM
[9]; Exp. B2, Na2SO4 series, [SO4 2−] 6 mM, I 78 mM
  Bmax of ADP-binding: 1.73 ± 0.02 µM
[9]; Exp. B3, Na2SO4 series, [SO4 2−] 36 mM, I 168 mM
  Bmax of ADP-binding: 1.71 ± 0.02 µM
[9]; Exp. B4, Na2SO4 series, [SO4 2−] 66 mM, I 258 mM
  Bmax of ADP-binding: 1.77 ± 0.03 µM
[9]; Exp. B5, Na2SO4 series, [SO4 2−] 96 mM, I 348 mM
  Bmax of ADP-binding: 1.72 ± 0.06 µM
[9]; Exp. B6, Na2SO4 series, [SO4 2−] 126 mM, I 438 mM
  Bmax of ADP-binding: 1.96 ± 0.10 µM
[9]; Exp. B7, Na2SO4 series, [SO4 2−] 156 mM, I 528 mM
  Bmax of ADP-binding: 1.77 ± 0.08 µM
[9]; Exp. C1, NaNO3 series, [NO3−] 19 mM, I 78 mM
  Bmax of ADP-binding: 1.80 ± 0.02 µM
[9]; Exp. C2, NaNO3 series, [NO3−] 24 mM, I 83 mM
  Bmax of ADP-binding: 1.83 ± 0.03 µM
[9]; Exp. C3, NaNO3 series, [NO3−] 49 mM, I 108 mM
  Bmax of ADP-binding: 1.80 ± 0.03 µM
[9]; Exp. C4, NaNO3 series, [NO3−] 79 mM, I 138 mM
  Bmax of ADP-binding: 1.84 ± 0.04 µM
[9]; Exp. C5, NaNO3 series, [NO3−] 79 mM, I 138 mM
  Bmax of ADP-binding: 1.84 ± 0.01 µM
[9]; Exp. C6, NaNO3 series, [NO3−] 109 mM, I 168 mM
  Bmax of ADP-binding: 1.78 ± 0.06 µM
[9]; Exp. C7, NaNO3 series, [NO3−] 139 mM, I 198 mM
  Bmax of ADP-binding: 1.80 ± 0.06 µM
[9]; Exp. C8, NaNO3 series, [NO3−] 169 mM, I 228 mM
  Bmax of ADP-binding: 1.82 ± 0.08 µM
[9]; 19 mM Cl− + 100 mM Na+ salt of ClO4−, I 178 mM
  Kd: 38.6 ± 0.7 µM
[9]; 19 mM Cl− + 100 mM Na+ salt of NO3−, I 178 mM
  Kd: 3.24 ± 0.05 µM
[9]; 19 mM Cl− + 100 mM Na+ salt of SCN−, I 178 mM
  Kd: 18.3 ± 0.2 µM
[9]; 19 mM Cl− + 100 mM Na-acetate, I 178 mM
  Kd: 0.635 ± 0.004 µM
[9]; 19 mM Cl− + 100 mM NaCl (Cl−), I 178 mM
  Kd: 0.64 ± 0.007 µM
[10]
  Kd: < 1 µM

## [K+] [K^+]
[5]; K+-pNPPase model with Na+/K+ competition, ref Beaugé et al., 1984
  K 0.5 for K+, chosen for the model: 2 mM
